Test [1] deals with T1, dUTP pyrophosphatase (Leishmania major, UniProt O15826).
T1 sequence (O15826 whole entry): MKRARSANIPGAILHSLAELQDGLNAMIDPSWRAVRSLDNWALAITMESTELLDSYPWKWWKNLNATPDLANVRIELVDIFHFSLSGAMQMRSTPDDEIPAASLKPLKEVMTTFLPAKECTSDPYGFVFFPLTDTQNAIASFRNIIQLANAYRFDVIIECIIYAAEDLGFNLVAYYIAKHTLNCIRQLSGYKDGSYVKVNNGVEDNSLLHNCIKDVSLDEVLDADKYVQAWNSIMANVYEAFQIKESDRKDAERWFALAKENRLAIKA
The test is described as follows: Inhibitory constant against Leishmania major deoxyuridine 5'-triphosphate nucleotidohydrolase.

Test [2] addresses T2, dUTP pyrophosphatase (Plasmodium falciparum 3D7) (UniProt Q8II92).
T2 sequence (whole entry): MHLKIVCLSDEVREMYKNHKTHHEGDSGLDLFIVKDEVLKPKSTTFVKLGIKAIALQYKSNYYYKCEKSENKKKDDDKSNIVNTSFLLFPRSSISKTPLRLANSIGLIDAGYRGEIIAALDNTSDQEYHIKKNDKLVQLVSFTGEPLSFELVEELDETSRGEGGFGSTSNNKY
The test is described as follows: Selectivity index for Plasmodium falciparum deoxyuridine 5'-triphosphate nucleotidohydrolase defined as (Ki Human)/(Ki Plasmodium falciparum); na= not relevant. The procedure, abridged:
(§1)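 Ratio of human dUTPase Ki to P. falciparum dUTPase Ki. Both Ki values came from stopped-flow pH-indicator assays following dUTP hydrolysis, with Ki derived from the dependence of apparent KM on inhibitor concentration.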

In test [3] the target is T3, dUTP pyrophosphatase (Plasmodium falciparum 3D7, UniProt Q8II92).
T3 sequence (Q8II92 whole entry): T2 sequence (whole entry)
The test is described as follows: Inhibitory constant against Plasmodium falciparum deoxyuridine 5'-triphosphate nucleotidohydrolase expressed in Escherichia coli BL21 (DE3) cells. The essentials:
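Recombinant PfdUTPase expressed in E. coli BL21(DE3) and purified by phosphocellulose and gel filtration to ~96% purity. Continuous stopped-flow assay following proton release with cresol red/bicine (50:2000 µM, 573 nm). Mix: 30 nM enzyme, 50 µM dUTP, 5 mM MgCl2, 2.5 mM DTT, 1.25 mg/mL BSA, 100 mM KCl. KMapp from integrated Michaelis-Menten fits, plotted against [I] to give Ki.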

Test [4] has as its target T4, Deoxyuridine 5'-triphosphate nucleotidohydrolase, mitochondrial (Homo sapiens, UniProt P33316).
T4 sequence (P33316 whole entry): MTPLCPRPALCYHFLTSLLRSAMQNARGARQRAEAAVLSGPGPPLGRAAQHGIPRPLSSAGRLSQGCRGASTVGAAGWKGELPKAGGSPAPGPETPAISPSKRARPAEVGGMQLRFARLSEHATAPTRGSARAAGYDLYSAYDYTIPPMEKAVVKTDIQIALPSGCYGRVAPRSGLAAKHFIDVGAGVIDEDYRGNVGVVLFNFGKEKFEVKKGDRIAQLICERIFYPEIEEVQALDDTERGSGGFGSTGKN
The test is described as follows: Inhibitory constant against human deoxyuridine 5'-triphosphate nucleotidohydrolase expressed in Escherichia coli BL21 (DE3) cells. The procedure, abridged:
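Human dUTPase expressed in E. coli BL21(DE3) and purified like the Plasmodium enzyme (phosphocellulose, then gel filtration). dUTP hydrolysis followed continuously by stopped-flow as pH-indicator absorbance (cresol red/bicine, 50:2000 µM, 573 nm). Apparent KM from integrated Michaelis-Menten fits at each inhibitor concentration; Ki from linear KMapp versus [I].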

The subject of another test is L6. Briefly: In vitro cytotoxicity aganist rat skeletal myoblasts (L-6 cells) after 72 hours. It is filed as functional, cell-based. To be noted: L6, 72 h. The procedure, abridged: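 L-6 rat skeletal myoblasts seeded at 4 × 10^4 cells/mL in RPMI 1640 with 10% FBS and 2 mM L-glutamine. After 24 h, medium replaced with a serial drug dilution, then 72 h at 37 °C, 5% CO2. Alamar Blue added for a further 2-4 h. Fluorescence read at ex 536/em 588 nm. Run twice independently, in duplicate.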

In a further test the test system is Plasmodium falciparum. The test is described as follows: In vitro inhibitory activity against Plasmodium falciparum as [3H]hypoxanthine (50 uL) incorporation at 37C. It is filed as functional, organism-based.
The test system of test [5] is Trypanosoma brucei rhodesiense. The test is described as follows: Inhibitory constant against Trypanosoma brucei rhodesiense upon incubation with the compound at 37 degrees C under a 5% CO2 atmosphere for 72 hours. It is filed as functional, organism-based.
In the next test the test system is Leishmania donovani. Briefly: In vitro growth inhibitory activity against Leishmania donovani amastigotes at 37 degrees C under a 5% CO2 atmosphere for 96 hours. It is filed as functional, organism-based. The essentials:
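Mouse peritoneal macrophages in RPMI 1640 with 10% heat-inactivated FBS, infected after 24 h with L. donovani amastigotes at 3:1 (amastigote:macrophage). Free amastigotes washed out at 4 h. Next day, drug-containing medium added for 96 h at 37 °C, 5% CO2. Slides methanol-fixed and Giemsa-stained. Percentage of infected macrophages scored microscopically versus control; IC50 by linear regression. Twice independently, in duplicate.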

A further test relates to Trypanosoma cruzi. The test is described as follows: In vitro growth inhibitory activity against Trypanosoma cruzi in rat L-6 cells upon incubation at 37 degrees C in 5% CO2 atmosphere for 4 days. It is filed as functional, organism-based. As to conditions: L6, 96 h. The procedure, abridged:
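L-6 cells seeded at 2000 cells/well in RPMI 1640 with 10% FBS and 2 mM L-glutamine. After 24 h, 5000 T. cruzi Tulahuen C2C4 LacZ trypomastigotes added with serial drug dilutions, then 4 days at 37 °C, 5% CO2. CPRG/Nonidet substrate added and colour read at 540 nm after 2-4 h. IC50 from sigmoidal curve. Twice independently, in duplicate.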

Test [6] has as its target T2, dUTP pyrophosphatase (Plasmodium falciparum 3D7). The test is described as follows: Selectivity index for Plasmodium falciparum deoxyuridine 5'-triphosphate nucleotidohydrolase defined as (Ki Human)/(Ki Plasmodium falciparum). The procedure, abridged:
as §1

A value given as a limit tells only on which side of the number the result lay.

For the compound `NCC1OC(n2ccc(=O)[nH]c2=O)CC1O` (centres undefined), the Ki (at dUTP pyrophosphatase [1]; at dUTP pyrophosphatase [3]; in test [4]) was above 1000 µM in each case. In [2], the SI entry is “Not Relevant”.

With `CC(=O)NCC1OC(n2ccc(=O)[nH]c2=O)CC1O` (centres undefined), the Ki (at dUTP pyrophosphatase [1]; at dUTP pyrophosphatase [3]; in test [4]) was above 1000 µM each time. Further, the 50% inhibitory concentration (IC50) in the test with L6 is above 335 µM; in the test with Plasmodium falciparum, above 19 µM; in test [5] it was 194 µM; in the test with Leishmania donovani, above 112 µM; with Trypanosoma cruzi it was above 335 µM. Moreover, the SI result in test [2] was “Not Relevant”.

Consider `CCOP(=O)(CC(=O)OC[C@H]1O[C@@H](n2ccc(=O)[nH]c2=O)C[C@@H]1O[Si](C)(C)C(C)(C)C)OCC`, for which the Ki at dUTP pyrophosphatase [1] is above 1000 µM; on dUTP pyrophosphatase [3], 217 µM. Further, the SI result in test [2] was “Not Relevant”. The IC50 with Plasmodium falciparum was 18 µM; in [5], 40 µM; in the test on Leishmania donovani, above 58 µM; in the test on Trypanosoma cruzi, 75 µM.

Compound `CCCCC(=O)OC[C@H]1O[C@@H](n2ccc(=O)[nH]c2=O)C[C@@H]1O` came in with an SI in test [6] above 4. Moreover, the inhibitory constant (Ki) on dUTP pyrophosphatase [1] is above 1000 µM; on dUTP pyrophosphatase [3], 228 µM; in test [4] it was above 1000 µM. The IC50 in the test with L6 is above 289 µM; in the test with Plasmodium falciparum, above 16 µM; in [5] it was 147 µM; in the test with Leishmania donovani, 96 µM; with Trypanosoma cruzi, above 284 µM.

As to `CC(C)(C)[Si](C)(C)OC1CC(n2ccc(=O)[nH]c2=O)OC1CNP(=O)(Oc1ccccc1)Oc1ccccc1` (centres undefined), the SI in test [6] is 3.5. Moreover, the inhibition constant Ki on dUTP pyrophosphatase [1] was above 1000 µM; on dUTP pyrophosphatase [3] it was 67 µM; in [4], 232 µM. Moreover, the concentration for half-maximal inhibition (IC50) in the test with L6 was 18 µM; in the test on Plasmodium falciparum, 4 µM; in [5], 28 µM; in the test with Leishmania donovani, below 6 µM; in the test on Trypanosoma cruzi, 6 µM.

In test [6], `CCOP(=O)(CC(=O)OC[C@H]1O[C@@H](n2ccc(=O)[nH]c2=O)C[C@@H]1O)OCC` displayed an SI above 8. The results for the inhibitory constant (Ki) (at dUTP pyrophosphatase [1]; at dUTP pyrophosphatase [3]; in test [4]) were above 1000 µM, 123 µM and above 1000 µM, respectively. The 50% inhibitory concentration (IC50) was 168 µM in the test with L6; 98 µM in the test on Plasmodium falciparum; 123 µM in test [5]; above 74 µM in the test with Leishmania donovani; above 222 µM in the test on Trypanosoma cruzi.

For the compound `NS(=O)(=O)OC[C@H]1O[C@@H](n2ccc(=O)[nH]c2=O)C[C@@H]1O`, the Ki on dUTP pyrophosphatase [1] was 707 µM; at dUTP pyrophosphatase [3] it was above 1000 µM; in [4] it was above 1000 µM. Besides, the SI result in test [2] was “Not Relevant”. The half-maximal inhibitory concentration (IC50) in the test on Plasmodium falciparum was above 163 µM; in [5], 145 µM; in the test with Leishmania donovani it was above 98 µM; with Trypanosoma cruzi, above 293 µM.

`O=c1ccn(C2C=CC(CO[Si](c3ccccc3)(c3ccccc3)c3ccccc3)O2)c(=O)[nH]1` (centres undefined) displayed an SI in test [6] above 769. The inhibition constant (Ki) at dUTP pyrophosphatase [1] was 350 µM; on dUTP pyrophosphatase [3], 1.3 µM; in test [4] it was above 1000 µM. In addition, the IC50 with L6 was found to be 85 µM; with Plasmodium falciparum it was 1 µM; in [5], 1.6 µM; with Leishmania donovani, 13 µM; in the test on Trypanosoma cruzi, 42 µM.

Consider `O=c1ccn(C2CC(F)C(CNC(c3ccccc3)(c3ccccc3)c3ccccc3)O2)c(=O)[nH]1` (centres undefined), for which the SI in [6] is above 83. In addition, the inhibitory constant (Ki) on dUTP pyrophosphatase [1] is above 1000 µM; on dUTP pyrophosphatase [3] it was 12 µM; in [4], above 1000 µM. The IC50 with L6 is 30 µM; in the test with Plasmodium falciparum, 5.3 µM; in test [5], 3.6 µM; in the test on Leishmania donovani, above 63 µM; with Trypanosoma cruzi, 47 µM.

Compound `NS(=O)(=O)NC(=O)OCC1C=CC(n2ccc(=O)[nH]c2=O)O1` (centres undefined) returned an SI in [6] of 9.7. Moreover, the inhibition constant (Ki) at dUTP pyrophosphatase [1] was above 1000 µM; at dUTP pyrophosphatase [3], 82 µM; in test [4] it was 799 µM. The IC50 in the test with L6 was 262 µM; with Plasmodium falciparum it was above 150 µM; in test [5] it was 40 µM; in the test on Leishmania donovani it was above 90 µM; in the test on Trypanosoma cruzi it was above 270 µM.

For the compound `O=c1ccn(C2CC(F)C(CO[Si](c3ccccc3)(c3ccccc3)c3ccccc3)O2)c(=O)[nH]1` (centres undefined), the values for the Ki (on dUTP pyrophosphatase [1]; on dUTP pyrophosphatase [3]; in test [4]) were above 1000 µM, 975 µM and above 1000 µM, respectively. Further, the IC50 in the test on L6 is 86 µM; with Plasmodium falciparum, 1 µM; in [5] it was 4.5 µM; in the test on Trypanosoma cruzi it was 84 µM. Moreover, the SI result in test [2] was “Not Relevant”.

Turning to `O=c1ccn(C2CC(O)C(CNP(=O)(Oc3ccccc3)Oc3ccccc3)O2)c(=O)[nH]1` (centres undefined), the SI in [6] was above 38. For the same compound, the values for the Ki (on dUTP pyrophosphatase [1]; on dUTP pyrophosphatase [3]; in test [4]) were above 1000 µM, 26 µM and above 1000 µM, respectively. Moreover, the IC50 with L6 is above 196 µM; with Plasmodium falciparum, above 11 µM; in test [5], above 196 µM; in the test with Leishmania donovani, above 65 µM; in the test on Trypanosoma cruzi, above 65 µM.

Source of the values: ChEMBL document CHEMBL1140411, “Deoxyuridine triphosphate nucleotidohydrolase as a potential antiparasitic drug target” (J Med Chem, 2005).
